Test results as given in paper PMC5204206 (ACS Omega, 2016).
Where two headings read alike, the source gives them in different places.

Columns and labels:
streptavidin (SA) [1] = molecular target: T1, streptavidin (SA) (Streptomyces avidinii, UniProt P22629); test: Direct binding to SA quantified by Trp-FRET
Procedure, shortened: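 Tryptophan excited at 295 nm, emission read at 460 nm, averaged over three readings. SA-alone and free-probe signals subtracted, then corrected by quenching ratio (Iad = IFRET/Qr). Plotted against SA monomer concentration; one-site specific binding fit, triplicate.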

streptavidin (SA) [2] = molecular target: T1, streptavidin (SA); test: Isothermal titration calorimetry; type: binding
streptavidin (SA) [3] = molecular target: T1, streptavidin (SA); test: Binding to SA by quenching or enhancement of PB fluorescence
Procedure, shortened: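 Streptavidin at varied concentrations (spanning at least 20–80% complexation) incubated 1 h at room temperature with shaking in PBS pH 7.4 with fixed PB-linked probe (5 or 25 nM). Ex 400 nm, em 460 nm. SA-alone background subtracted. Change in fluorescence normalized and plotted against SA monomer concentration; one-site specific binding fit, triplicate. For one probe, the three highest SA concentrations (64–256 nM) were excluded.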

[4] = cited from earlier work
streptavidin (SA) [5] = molecular target: T1, streptavidin (SA); test: Competition binding
streptavidin (SA) [6] = molecular target: T1, streptavidin (SA); test: Comparison of Trp-FRET acceptors; details: for FF (FRET fold effect): FF = Iad/Ia; for Iad (intensity of FRET acceptor, sensitivity): acceptor 100 nM bound to SA 400 nM, Ex. 295 nm, at Em. λmax, normalized to Id; for Fold less sensitive than PB (12) as Trp-FRET acceptor / E (efficiency of FRET with tryptophan): bound to SA; for E (efficiency of FRET with tryptophan): E = 1 – Ida/Id
Procedure, shortened: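 Biotin-linked fluorophore acceptors (100 nM) bound to streptavidin (400 nM, as monomer) in PBS pH 7.4. Tryptophan excited at 295 nm; acceptor intensity (Iad) read at its emission λmax and normalized to donor intensity (Id). FRET efficiency E = 1 − Ida/Id; fold effect FF = Iad/Ia.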

[7] = Photophysical properties of probes in PBS; type: physicochemical; details: for ε (molar extinction coefficient): PBS (0.5% DMSO), at absorbance λmax; for Fold by which PB-derived probe 12 is brighter than this probe: aqueous PBS (pH 7.4)
Procedure, shortened: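 ε: Beer's-law plots of absorbance at λmax vs concentration in PBS (0.5% DMSO), 1 cm path; least-squares fit through zero. Spectra: 32 µM for absorbance, 50 nM for emission, excited at λmax. Φ by Williams' method: excitation 396 nm, integrated emission 415–700 nm at 5–160 nM, plotted against absorbance extrapolated from higher concentrations; coumarin 102 standard (Φ = 0.66 in water).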

T1 sequence (P22629 25-183): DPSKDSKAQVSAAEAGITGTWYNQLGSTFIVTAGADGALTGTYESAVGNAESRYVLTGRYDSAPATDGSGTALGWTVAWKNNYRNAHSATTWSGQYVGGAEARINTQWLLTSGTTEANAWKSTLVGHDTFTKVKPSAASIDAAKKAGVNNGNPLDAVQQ

Compound	Kd (streptavidin (SA) [2])	Ki (streptavidin (SA) [5])	FF (FRET fold effect) (streptavidin (SA) [6])	Iad (intensity of FRET acceptor, sensitivity) (streptavidin (SA) [6])	E (efficiency of FRET with tryptophan) (streptavidin (SA) [6])	ε (molar extinction coefficient) [7]	also measured
C[C@@H]1NC(=S)N[C@@H]1CCCCCC(=O)NCCNC(=O)c1cc2cc(F)c(O)c(F)c2oc1=O [compound 18, 6,8-Difluoro-7-hydroxy-N-(2-(6-((4R,5S)-5-methyl-2-thioxoimidazolidin-4-yl)hexanamido)ethyl)-2-oxo-2H-chromene-3-carboxamide]	0.125 ± 0.045 µM						Kd (streptavidin (SA) [1]): 0.145 ± 0.019 µM; Change of fluorescence of PB-linked ligand on binding to SA (streptavidin (SA) [3]): enhanced
O=C(O)c1cc2cc(F)c(O)c(F)c2oc1=O [PB, 6,8-Difluoro-7-hydroxy-2-oxo-2H-chromene-3-carboxylic Acid, reference compound]							ε (molar extinction coefficient) [4]: 29 500 M^–1 cm^–1
COC(=O)CCCCC[C@H]1NC(=S)N[C@H]1C [compound 21, Methyl 6-((4R,5S)-5-methyl-2-thioxoimidazolidin-4-yl)hexanoate]		0.693 ± 0.091 µM					
CN(C)c1ccc2c(CC(=O)NCCNC(=O)CCCC[C@@H]3SC[C@@H]4NC(=O)N[C@@H]43)cc(=O)oc2c1 [compound 15, N-(2-(2-(7-(Dimethylamino)-2-oxo-2H-chromen-4-yl)acetamido)ethyl)-5-((3aS,4S,6aR)-2-oxohexahydro-1H-thieno[3,4-d]imidazol-4-yl)pentanamide]			8.0	0.6	0.35	11 600 M^–^1cm^–^1	Fold less sensitive than PB (12) as Trp-FRET acceptor (streptavidin (SA) [6]; compared with 12): 6 fold; Fold by which PB-derived probe 12 is brighter than this probe [7]: ~17 fold; Φf (quantum yield) [4]: 0.06[6]
C[C@@H]1NC(=S)N[C@@H]1CCCCCC(=O)O [compound 20, 6-((4R,5S)-5-Methyl-2-thioxoimidazolidin-4-yl)hexanoic Acid]	1.55 ± 0.27 µM	1.35 ± 0.18 µM					
O=C(CCCC[C@@H]1SC[C@@H]2NC(=O)N[C@@H]21)NCCNC(=O)Cc1cc(=O)oc2cc(O)ccc12 [compound 14, N-(2-(2-(7-Hydroxy-2-oxo-2H-chromen-4-yl)acetamido)ethyl)-5-((3aS,4S,6aR)-2-oxohexahydro-1H-thieno[3,4-d]imidazol-4-yl)pentanamide]			4.8	2.2	0.21	7800 M^–^1cm^–^1	Fold less sensitive than PB (12) as Trp-FRET acceptor (streptavidin (SA) [6]; compared with 12): 1.5 fold; Reduction of FRET fold effect (FF), factor (streptavidin (SA) [6]; compared with 12, due to increased excitation at 295 nm): 4; Fold by which PB-derived probe 12 is brighter than this probe [7]: ~3 fold; Φf (quantum yield) [4]: 0.47[6]
C[C@@H]1NC(=S)NC1CCCCCC(=O)OCc1ccccc1 (stereo partly drawn) [compound 22, Benzyl 6-((5S)-5-methyl-2-thioxoimidazolidin-4-yl)hexanoate]		0.188 ± 0.025 µM					
O=C(CCCC[C@@H]1SC[C@@H]2NC(=S)N[C@@H]21)NCCNC(=O)c1cc2cc(F)c(O)c(F)c2oc1=O [compound 17, 6,8-Difluoro-7-hydroxy-2-oxo-N-(2-(5-((3aS,4S,6aR)-2-thioxohexahydro-1H-thieno[3,4-d]imidazol-4-yl)pentanamido)ethyl)-2H-chromene-3-carboxamide]	0.012 ± 0.004 µM						Kd (streptavidin (SA) [1]): 0.011 ± 0.002 µM; Change of fluorescence of PB-linked ligand on binding to SA (streptavidin (SA) [3]): partially quenched
O=C(CCCC[C@@H]1SC[C@@H]2NC(=O)N[C@@H]21)NCCNC(=O)c1cc2cc(F)c(O)c(F)c2oc1=O [compound 12, 6,8-Difluoro-7-hydroxy-2-oxo-N-(2-(5-((3aS,4S,6aR)-2-oxohexahydro-1H-thieno[3,4-d]imidazol-4-yl)pentanamido)ethyl)-2H-chromene-3-carboxamide]			19.2	3.3	0.40	24 200 M^–^1cm^–^1	Φf (quantum yield) ([7]; PBS, relative to coumarin 102): 0.74
O=C(O)CCCC[C@@H]1SC[C@@H]2NC(=O)N[C@@H]21 [biotin, reference compound]							Effect of competitor on FRET from 12 bound to SA (streptavidin (SA) [6]; biotin 10 μM, 12 100 nM, SA monomer 400 nM): blocked FRET
